According to PubChem BioAssay:
Calls of active or inactive are those of the source.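 The calls were made as follows, unless noted: active = viability at or below 30% in both replicate assays; inconclusive = viability at or below 30% in just one of the two assays; inactive = the rest.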

Tests used:
[1] = SK-BR-3 cell growth inhibitors, pilot screen, 24 h, human (AID 572;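 active = viability at or below 10% of carrier control in both of two separate runs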;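 also: compound exposure lasted between 18 and 24 h rather than exactly 24 h; 100% = carrier-treated control wells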); settings: SK-BR-3 viability, CellTiter-Glo luminescence, at 10 µM, stronger effect = lower value
[2] = HUVEC growth inhibition – cell-based, human, primary screen (AID 575); settings: HUVEC proliferation, CellTiter-Glo luminescence, 72 h; at 10 µM; stronger effect = lower value;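 also: 100% = median of untreated cell wells with 0.1% DMSO on each plate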
In short: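 system = HUVEC primary cells | amount = 1250 cells/well | buffer or medium = supplemented EBM, 2% fetal bovine serum | dosing = single-point 10 µM, DMSO 0.1% final | times = 72 h compound incubation | detection = CTG luminescence | read-out = % viability relative to median vehicle-well signal on each plate | control set = vehicle and MePR control wells | format = collagen-coated 384-well format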

[3] = growth inhibitors of H69AR lung tumor, primary screen, human, duplicate replicates (AID 580;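 active = viability at or under a set limit in both replicates, limit being median viability minus 3 SD, cut at about 48% in these data, passing the limit was not always enough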;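 also: 100% = mean luminescence of untreated wells and 0% = no signal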); settings: H69AR lung tumor cells viability, ATP luminescence, 72 h; at 10 µM; stronger effect = lower value
[4] = reversal of MRP1-mediated doxorubicin resistance, pilot screen, H69AR cells, doxorubicin co-treatment (AID 601;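 active = viability loss from added drug above about 55%, and viability with drug at most 40%, in both replicates, limit read from the data, passing the limit was not always enough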); settings: CellTiter-Glo, 72 h, at 10 µM; for differential viability (reversal): stronger effect = higher value
[5] = 384-well plate pilot, post-Golgi transport modulator project, inhibition of yeast transport mutant growth (AID 636; in the data active = inhibition above about 31%); settings: absorbance 615 nm, about 18 h, stronger effect = higher value
[6] = growth suppression of yeast trafficking mutant, preliminary HTS, modulators of trafficking downstream of Golgi apparatus project, 1536-format plate, OD 615 nm (AID 637; in the data active = inhibition above about 30%); settings: yeast transport mutant growth, absorbance 615 nm, 18 h; stronger effect = higher value
[7] = H69AR cells + 2 uM doxorubicin, measured here: viability with 2 uM doxorubicin, stronger effect = lower value
[8] = H69AR cells, compound alone cytotoxicity

Row | Structure (SMILES) | viability [1] | viability [2] | viability [3] | differential viability (reversal) ([4]; H69AR cells + 2 uM doxorubicin) | viability [4, 7] [%] | viability [4, 8] [%] | inhibition [5] | inhibition [6]
1 | c1ccc2oc(SCc3cn4ccccc4n3)nc2c1 | 91% (inactive) | 93.3% (inactive) | 95% (inactive) | 9.37% (inactive) | 85.6 | 95 | -1.43% (inactive) | -1.48% (inactive)
2 | CCc1nnc(SCC(=O)NC2CCCCC2)nc1CC | 94% (inactive) | 92.5% (inactive) | 97.9% (inactive) | 13.1% (inactive) | 84.8 | 97.9 | -4.29% (inactive) | -7.7% (inactive)
3 | COc1ccc(C2/C(=C(/O)c3ccccc3)C(=O)C(=O)N2c2ncccn2)cc1OC (stereo unspecified) | 105% (inactive) | 101% (inactive) | 108% (inactive) | 8.68% (inactive) | 99.1 | 108 | -4.59% (inactive) | -2.55% (inactive)
4 | O=C(CSCc1ccc(F)cc1)NC1CCCC1 | 137% (inactive) | 108% (inactive) | 95.8% (inactive) | 13.6% (inactive) | 82.2 | 95.8 | -3.9% (inactive) | 4.1% (inactive)
5 | CN1C(=O)c2oc3ccccc3c(=O)c2C1c1ccccn1 (stereo unspecified) | 105% (inactive) | 87% (inactive) | 106% (inactive) | 11% (inactive) | 94.8 | 106 | -6.58% (inactive) | -1.09% (inactive)
6 | CCCN(CC1CC1)C(=O)Nc1ccccc1C | 94% (inactive) | 101% (inactive) | 104% (inactive) | 12.2% (inactive) | 92.2 | 104 | -1.04% (inactive) | -12.9% (inactive)
7 | Oc1c(I)cc(I)c2cccnc12 | 61% (inactive) | 71.3% (inactive) | 84.6% (inactive) | -6.25% (inactive) | 90.9 | 84.6 | -2.73% (inactive) | 1% (inactive)
8 | Cc1ccc2c(c1)C(O)(CC(=O)c1ccc3c(c1)OCO3)C(=O)N2 (stereo unspecified) | 78% (inactive) | 92.3% (inactive) | 94.3% (inactive) | 8.13% (inactive) | 86.2 | 94.3 | -4.11% (inactive) | -7.58% (inactive)
9 | O=C(O)Cc1ccccc1C(=O)O | 120% (inactive) | 92.2% (inactive) | 95.1% (inactive) | -0.3% (inactive) | 95.4 | 95.1 | -6.85% (inactive) | 1.29% (inactive)
10 | Cc1cc(C(C)(C)C)c(O)c(C)c1CC1=NCCN1 | 95% (inactive) | 93.4% (inactive) | 92.5% (inactive) | 2.26% (inactive) | 90.3 | 92.5 | -9.04% (inactive) | -3.23% (inactive)
11 | CN1CCN(S(=O)(=O)c2ccc(NC(=O)Nc3cccc(Cl)c3)cc2)CC1 | 96% (inactive) | 4.34% (active) | 65% (inactive) | -8.79% (inactive) | 73.8 | 65 | -3.6% (inactive) | 1.31% (inactive)
12 | COc1ccccc1C(=O)NCC(=O)Nc1ccccc1 | 104% (inactive) | 98.2% (inactive) | 98.5% (inactive) | -1.45% (inactive) | 100 | 98.5 | -8.08% (inactive) | 2.91% (inactive)
13 | CCc1c(C)nc2ncnn2c1N1CCC(C(=O)NCc2cccc(OC)c2)CC1 | 134% (inactive) | 85.8% (inactive) | 89.9% (inactive) | -9.81% (inactive) | 99.7 | 89.9 | -3.7% (inactive) | -1.29% (inactive)
14 | CCCC(CCC)C(=O)NCCN1CCOCC1 | 118% (inactive) | 85% (inactive) | 96.8% (inactive) | 10.2% (inactive) | 86.6 | 96.8 | -2.34% (inactive) | 4.92% (inactive)
15 | Cc1ccc(S(=O)(=O)N2CCN(C(=O)N3CCOCC3)C2c2ccc(N(C)C)cc2)cc1 (stereo unspecified) | 106% (inactive) | 96.3% (inactive) | 110% (inactive) | 5.79% (inactive) | 105 | 110 | -6.03% (inactive) | 9.64% (inactive)
16 | CCCCC(=O)Nc1ccc(NC(=O)C2CC2)nc1 | 91% (inactive) | 108% (inactive) | 101% (inactive) | -4.46% (inactive) | 106 | 101 | -1.51% (inactive) | -1.13% (inactive)
17 | Cc1c(C(=O)N2CCN(c3ccccc3)CC2)sc2ncnc(N3CCN(c4ccccc4)CC3)c12 | 88% (inactive) | 82.5% (inactive) | 93% (inactive) | -4.17% (inactive) | 97.2 | 93 | 0.13% (inactive) | -4.59% (inactive)
18 | COc1ccc2c3c(c(=O)oc2c1OCC(N)=O)CCCC3 | 117% (inactive) | 117% (inactive) | 97.6% (inactive) | 16.2% (inactive) | 81.3 | 97.6 | -5.48% (inactive) | -2.55% (inactive)
19 | O=C(CCCSc1nc2ccccc2s1)NC1=NCCS1 | 86% (inactive) | 102% (inactive) | 93.7% (inactive) | -4.02% (inactive) | 97.8 | 93.7 | -7.53% (inactive) | 1.82% (inactive)

Row | Structure (SMILES) | viability [1] | viability [2] | viability [3] | differential viability (reversal) ([4]; H69AR cells + 2 uM doxorubicin) | viability [4, 7] [%] | viability [4, 8] [%] | inhibition [5] | inhibition [6]
20 | Nc1ncnc2nc(Sc3ccc(Cl)cc3)[nH]c12 | 99% (inactive) | 96.1% (inactive) | 98.6% (inactive) | 7.52% (inactive) | 91.1 | 98.6 | 0.52% (inactive) | 4.59% (inactive)
21 | CC(C)CCNC(=O)C(C)N(Cc1ccc(F)cc1)C(=O)c1ccc(CN2CCCCC2)o1 (stereo unspecified) | 72% (inactive) | 108% (inactive) | 95.4% (inactive) | -0.095% (inactive) | 95.5 | 95.4 | -5.95% (inactive) | -2.91% (inactive)
22 | Cc1onc(-c2c(F)cccc2Cl)c1C(=O)Nc1nc2c(s1)CCCC2 | 109% (inactive) | 92.7% (inactive) | 77.3% (inactive) | -27% (inactive) | 104 | 77.3 | -3.29% (inactive) | -1.09% (inactive)
23 | c1ccc(-c2nc3ccccc3nc2-c2ccccn2)nc1 | 89% (inactive) | 107% (inactive) | 89.5% (inactive) | -9.55% (inactive) | 99.1 | 89.5 | -1.17% (inactive) | 0.98% (inactive)
24 | Cc1cc(=O)n2nc(N3CCCC(C(=O)N4CCc5ccccc54)C3)sc2n1 (stereo unspecified) | 82% (inactive) | 87.1% (inactive) | 85.8% (inactive) | -2.83% (inactive) | 88.7 | 85.8 | -6.76% (inactive) | 1.64% (inactive)
25 | COc1cc2[nH]c3c(=O)n(CCN(C(C)C)C(C)C)cnc3c2cc1OC | 95% (inactive) | 99.1% (inactive) | 83.5% (inactive) | -0.365% (inactive) | 83.9 | 83.5 | -6.89% (inactive) | 4.91% (inactive)
26 | C=CCn1cnc2c(c1=O)c1nc3ccccc3nc1n2-c1ccc(C)cc1 | 105% (inactive) | 97.2% (inactive) | 86.9% (inactive) | -6.75% (inactive) | 93.7 | 86.9 | -5.48% (inactive) | -1.61% (inactive)
27 | Cc1cc(NCC2CCCO2)n2c(nc3ccccc32)c1C#N (stereo unspecified) | 79% (inactive) | 81.2% (inactive) | 71% (inactive) | 38.9% (inactive) | 32.1 | 71 | -6.44% (inactive) | 1.61% (inactive)
28 | COc1ccc(-n2nc3cc(C)c(N)c(Br)c3n2)cc1 | 74% (inactive) | 85.6% (inactive) | 65.5% (inactive) | -33.4% (inactive) | 98.9 | 65.5 | -6.3% (inactive) | -1.45% (inactive)
29 | COc1ccc(CN2C(=O)[C@@H]3C(c4ccc(F)cc4)=NO[C@@H]3C2=O)cc1 | 91% (inactive) | 114% (inactive) | 89.1% (inactive) | 3.49% (inactive) | 85.6 | 89.1 | -6.62% (inactive) | 1.64% (inactive)
30 | Cc1cc(C(F)(F)F)nc(NCc2cccnc2)n1 | 97% (inactive) | 96.4% (inactive) | 92.5% (inactive) | 9.55% (inactive) | 82.9 | 92.5 | -1.04% (inactive) | -1.97% (inactive)
31 | CC(=O)Nc1nc(C)c(-c2csc(Nc3ccc(O)cc3)n2)s1 | 114% (inactive) | 19.7% (active) | 13.3% (active) | -5.39% (inactive) | 18.6 | 13.3 | -3.95% (inactive) | -6.13% (inactive)
32 | COc1ccc(-c2nnc(SCC(=O)Nc3sc4c(c3C#N)CCC4)n2CC2CCCO2)cc1 (stereo unspecified) | 89% (inactive) | 97% (inactive) | 93.8% (inactive) | 19.5% (inactive) | 74.4 | 93.8 | 2.43% (inactive) | -1.43% (inactive)
33 | Cc1ccc2nc(-c3ccc(S(=O)(=O)N4CCOCC4)cc3)cn2c1 | 138% (inactive) | 108% (inactive) | 105% (inactive) | 6.21% (inactive) | 98.5 | 105 | -1.17% (inactive) | -1.48% (inactive)
34 | CN(C)C(=O)CN(C)S(=O)(=O)c1ccc(Cl)cc1 | 139% (inactive) | 98.9% (inactive) | 97.9% (inactive) | -6.11% (inactive) | 104 | 97.9 | -6.3% (inactive) | 1.82% (inactive)
35 | O=C(Nc1cc(C(F)(F)F)ccc1N1CCCC1)c1ccc2c(c1)OCO2 | 72% (inactive) | 92.9% (inactive) | 98% (inactive) | 0.92% (inactive) | 97.1 | 98 | -6.99% (inactive) | -5.09% (inactive)
36 | Cc1nn(C(=O)c2ccccc2)c2c1C(=O)CC(C)(C)C2 | 76% (inactive) | 95.8% (inactive) | 94.7% (inactive) | 1.29% (inactive) | 93.4 | 94.7 | -7.12% (inactive) | 0.73% (inactive)
37 | Cc1cc(C(=O)COC(=O)CCc2nc3ccccc3s2)c(C)n1C | 94% (inactive) | 116% (inactive) | 101% (inactive) | -5.69% (inactive) | 107 | 101 | -3.7% (inactive) | -5.09% (inactive)
